From ChEMBL document CHEMBL1821604, “Anticancer activity and cDNA microarray studies of a (RS)-1,2,3,5-tetrahydro-4,1-benzoxazepine-3-yl]-6-chloro-9H-purine, and an acyclic (RS)-O,N-acetalic 6-chloro-7H-purine” (Eur J Med Chem, 2011)

Key:
Format in all cases: functional
MCF7 [1] = assay: Down regulation of C20orf54 gene expression in human MCF7 cells at IC50 after 48 hrs by cDNA microarray technique relative to control
Procedure, shortened: (§1)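 8 × 10⁶ cells exposed 48 h to compound at its IC50 concentration; total RNA isolated with trizol/chloroform and RNeasy columns including on-column DNase step; RNA quantified by OD 260/280; DMSO-treated cultures as control.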

MCF7 [2] = assay: Down regulation of CD72 gene expression in human MCF7 cells at IC50 after 48 hrs by cDNA microarray technique relative to control; procedure, shortened: as §1
HT-29 [3] = assay: Upregulation of IMP-1 gene expression in human HT-29 cells at IC50 after 48 hrs by cDNA microarray technique relative to control
MCF7 [4] = assay: Down regulation of ENST00000295859 gene expression in human MCF7 cells at IC50 after 48 hrs by cDNA microarray technique relative to control
Procedure, shortened: (§2)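 Cells (8 × 10⁶) were cultured in DMEM with 10% heat-inactivated FBS at 37 °C under 5% CO₂. They were exposed for 48 h to compound at its IC₅₀, with DMSO-treated parallel cultures as controls (final DMSO ≤0.1% v/v). Total RNA was isolated by trizol/chloroform phase separation, RNeasy column cleanup and on-column DNase, then quantified by OD260/OD280. Expression was profiled by cDNA microarray relative to control.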

MCF7 [5] = assay: Down regulation of ZNF336 gene expression in human MCF7 cells at IC50 after 48 hrs by cDNA microarray technique relative to control
HT-29 [6] = assay: Upregulation of TREM4 gene expression in human HT-29 cells at IC50 after 48 hrs by cDNA microarray technique relative to control
HT-29 [7] = assay: Down regulation of HTN1 gene expression in human HT-29 cells at IC50 after 48 hrs by cDNA microarray technique relative to control; procedure, shortened: as §2
HT-29 [8] = assay: Down regulation of IL12RB2 gene expression in human HT-29 cells at IC50 after 48 hrs by cDNA microarray technique relative to control; procedure, shortened: as §2
HT-29 [9] = assay: Down regulation of ALB gene expression in human HT-29 cells at IC50 after 48 hrs by cDNA microarray technique relative to control; procedure, shortened: as §1
HT-29 [10] = assay: Down regulation of ADAMTS3 gene expression in human HT-29 cells at IC50 after 48 hrs by cDNA microarray technique relative to control; procedure, shortened: as §1
HT-29 [11] = assay: Down regulation of HAPLN3 gene expression in human HT-29 cells at IC50 after 48 hrs by cDNA microarray technique relative to control; procedure, shortened: as §2
MCF7 [12] = assay: Upregulation of PTPNS1 gene expression in human MCF7 cells at IC50 after 48 hrs by cDNA microarray technique relative to control
HT-29 [13] = assay: Down regulation of AK5 gene expression in human HT-29 cells at IC50 after 48 hrs by cDNA microarray technique relative to control; procedure, shortened: as §1
MCF7 [14] = assay: Upregulation of ERG gene expression in human MCF7 cells at IC50 after 48 hrs by cDNA microarray technique relative to control
MCF7 [15] = assay: Down regulation of PCDH20 gene expression in human MCF7 cells at IC50 after 48 hrs by cDNA microarray technique relative to control
MCF7 [16] = assay: Down regulation of MGC42090 gene expression in human MCF7 cells at IC50 after 48 hrs by cDNA microarray technique relative to control
MCF7 [17] = assay: Down regulation of THSD2 gene expression in human MCF7 cells at IC50 after 48 hrs by cDNA microarray technique relative to control
HT-29 [18] = assay: Down regulation of TAF5L gene expression in human HT-29 cells at IC50 after 48 hrs by cDNA microarray technique relative to control
HT-29 [19] = assay: Down regulation of FLJ23436 gene expression in human HT-29 cells at IC50 after 48 hrs by cDNA microarray technique relative to control; procedure, shortened: as §2
HT-29 [20] = assay: Down regulation of DT1P1A10 gene expression in human HT-29 cells at IC50 after 48 hrs by cDNA microarray technique relative to control; procedure, shortened: as §2
HT-29 [21] = assay: Down regulation of ANP32C gene expression in human HT-29 cells at IC50 after 48 hrs by cDNA microarray technique relative to control; procedure, shortened: as §1
MCF7 [22] = assay: Upregulation of ZNF505 gene expression in human MCF7 cells at IC50 after 48 hrs by cDNA microarray technique relative to control
MCF7 [23] = assay: Upregulation of FLJ14075 gene expression in human MCF7 cells at IC50 after 48 hrs by cDNA microarray technique relative to control
MCF7 [24] = assay: Down regulation of TMPRSS6 gene expression in human MCF7 cells at IC50 after 48 hrs by cDNA microarray technique relative to control
MCF7 [25] = assay: Down regulation of TDGF1 gene expression in human MCF7 cells at IC50 after 48 hrs by cDNA microarray technique relative to control
MCF7 [26] = assay: Down regulation of THC2441203 gene expression in human MCF7 cells at IC50 after 48 hrs by cDNA microarray technique relative to control
MCF7 [27] = assay: Down regulation of LTBP2 gene expression in human MCF7 cells at IC50 after 48 hrs by cDNA microarray technique relative to control
HT-29 [28] = assay: Upregulation of CDH15 gene expression in human HT-29 cells at IC50 after 48 hrs by cDNA microarray technique relative to control
HT-29 [29] = assay: Down regulation of KELCHL gene expression in human HT-29 cells at IC50 after 48 hrs by cDNA microarray technique relative to control; procedure, shortened: as §2
HT-29 [30] = assay: Down regulation of RHOV gene expression in human HT-29 cells at IC50 after 48 hrs by cDNA microarray technique relative to control
Procedure, shortened: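 HT-29 cells were grown in DMEM with 10% heat-inactivated FBS at 37 °C under 5% CO2. Cultures of 8 × 10⁶ cells were treated for 48 h; controls got DMSO at ≤0.1% v/v final. Cells were detached with PBS-EDTA and total RNA was extracted with trizol/chloroform and RNeasy columns with on-column DNase. RNA was quantified by OD 260/280 before cDNA microarray comparison with control.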

COC(CN(c1ccccc1CO)S(=O)(=O)c1ccccc1[N+](=O)[O-])n1cnc2ncnc(Cl)c21 (racemic)
fold change (FC) (MCF7 [1]): -2.14 | fold change (FC) (MCF7 [2]): -2.17 | fold change (FC) (HT-29 [3]): 2.88 | fold change (FC) (MCF7 [4]): -2.27 | fold change (FC) (MCF7 [5]): -2.45 | fold change (FC) (HT-29 [6]): 2.27 | fold change (FC) (HT-29 [7]): -2.1 | fold change (FC) (HT-29 [8]): -2.3 | fold change (FC) (HT-29 [9]): -2.32 | fold change (FC) (HT-29 [10]): -2.43 | fold change (FC) (HT-29 [11]): -2.64 | fold change (FC) (MCF7 [12]): 2.89 | fold change (FC) (HT-29 [13]): -3.52 | fold change (FC) (MCF7 [14]): 2 | fold change (FC) (MCF7 [15]): -2.01 | fold change (FC) (MCF7 [16]): -2.03 | fold change (FC) (MCF7 [17]): -2.28

O=C(OCC1c2ccccc2-c2ccccc21)N1CC(n2cnc3c(Cl)ncnc32)OCc2ccccc21 (racemic)
fold change (FC) (HT-29 [18]): -2.18 | fold change (FC) (HT-29 [19]): -2.2 | fold change (FC) (HT-29 [20]): -2.28 | fold change (FC) (HT-29 [21]): -2.81 | fold change (FC) (MCF7 [22]): 5.62 | fold change (FC) (MCF7 [23]): 4.84 | fold change (FC) (MCF7 [24]): -2.03 | fold change (FC) (MCF7 [25]): -3 | fold change (FC) (MCF7 [26]): -3.19 | fold change (FC) (MCF7 [27]): -3.28 | fold change (FC) (HT-29 [28]): 2.06 | fold change (FC) (HT-29 [29]): -2.02 | fold change (FC) (HT-29 [30]): -2.07
